# Laboratory results published in ChEMBL document CHEMBL1134050, “Phenyl benzenesulfonamides are novel and selective 5-HT6 antagonists: identification of N-(2,5-dibromo-3-fluorophenyl)-4-methoxy-3-piperazin-1-ylbenzenesulfonamide (SB-357134)” (Bioorg Med Chem Lett, 2001).
# Experiments:
# [1] = target: 5-hydroxytryptamine receptor 6 (Homo sapiens, UniProt P50406); assay: Binding affinity against human 5-hydroxytryptamine 6 receptor
# [2] = Plasma Clearance measured at steady-state following iv infusion at 0.6 mg/kg/h in rats; type: ADME, organism-based; set-up: route intravenous; conditions: rat, 0.6 mg/kg/h infusion
# [3] = target: D(2) dopamine receptor (Homo sapiens, UniProt P14416); assay: Compound was evaluated for binding affinity against Dopamine receptor D2 in CHO cells using [125I]iodosulpiride as the radioligand; type: cell-based
# Summary of the method: (§1)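 Radioligand binding to human cloned receptors: 5-HT1A in HEK 293 cells with [3H]-8-OH-DPAT; 5-HT1B and 5-HT1E in CHO cells with [3H]-5-HT; 5-HT2B in HEK 293 cells with [3H]-5-HT; D2 and D3 in CHO cells with [125I]-iodosulpride. Values are the mean of at least two determinations, each within 0.2 log unit of the mean.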
# [4] = target: T1, 5-hydroxytryptamine receptor 1F (Homo sapiens, UniProt P30939); assay: Compound was evaluated for binding affinity against human cloned 5-hydroxytryptamine 1F receptor in CHO cells using [3H]-5-HT as the radioligand; type: cell-based
# T1 sequence (P30939 whole entry): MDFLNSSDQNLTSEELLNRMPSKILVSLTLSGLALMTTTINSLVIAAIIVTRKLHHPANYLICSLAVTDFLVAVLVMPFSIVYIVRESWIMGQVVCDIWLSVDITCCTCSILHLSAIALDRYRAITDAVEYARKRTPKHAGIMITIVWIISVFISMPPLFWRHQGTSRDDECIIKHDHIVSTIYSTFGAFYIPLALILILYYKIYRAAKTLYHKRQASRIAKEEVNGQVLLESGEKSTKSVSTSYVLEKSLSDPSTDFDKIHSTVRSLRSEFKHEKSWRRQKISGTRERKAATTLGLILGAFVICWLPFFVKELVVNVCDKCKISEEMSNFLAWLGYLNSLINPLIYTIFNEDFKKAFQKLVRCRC
# [5] = target: T2, Alpha-1B adrenergic receptor (Homo sapiens, UniProt P35368); assay: Compound was evaluated for binding affinity against Alpha-1B adrenergic receptor
# T2 sequence (P35368 whole entry): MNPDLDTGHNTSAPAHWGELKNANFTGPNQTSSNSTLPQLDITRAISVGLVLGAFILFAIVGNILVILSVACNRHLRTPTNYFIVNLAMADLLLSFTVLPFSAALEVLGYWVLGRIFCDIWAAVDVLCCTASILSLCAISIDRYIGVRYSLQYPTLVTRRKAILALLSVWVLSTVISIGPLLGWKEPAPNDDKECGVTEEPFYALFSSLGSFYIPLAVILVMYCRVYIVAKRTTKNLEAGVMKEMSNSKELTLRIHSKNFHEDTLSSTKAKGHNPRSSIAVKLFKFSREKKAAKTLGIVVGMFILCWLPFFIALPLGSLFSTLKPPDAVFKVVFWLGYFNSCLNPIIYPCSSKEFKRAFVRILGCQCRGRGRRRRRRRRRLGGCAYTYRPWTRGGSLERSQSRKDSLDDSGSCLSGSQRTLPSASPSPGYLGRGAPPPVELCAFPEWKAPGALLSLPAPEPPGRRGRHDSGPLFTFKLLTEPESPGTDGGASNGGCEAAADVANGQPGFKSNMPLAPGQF
# [6] = target: 5-hydroxytryptamine receptor 4 (Homo sapiens, UniProt Q13639); assay: Compound was evaluated for the binding affinity against human cloned 5-hydroxytryptamine 4 receptor in HeLa cells using [3H]-LSD as the radioligand; type: cell-based
# [7] = target: 5-hydroxytryptamine receptor 7 (Homo sapiens, UniProt P34969); assay: Compound was evaluated for binding affinity against human cloned 5-hydroxytryptamine 7 receptor in HEK 293 cells using [3H]5-CT as the radioligand (n=3); type: cell-based, HEK293
# [8] = organism: Rattus norvegicus; assay: Blood: Brain distribution ratio is determined in rat; type: ADME, organism-based
# Summary of the method: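 Rats received iv infusion for 8 h, and the brain:blood ratio was taken at steady state.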
# [9] = target: T3, 5-hydroxytryptamine receptor 2C (Homo sapiens, UniProt P28335); assay: Compound was evaluated for binding affinity against human cloned 5-hydroxytryptamine 2C receptor in HEK 293 cells using [3H]mesulergine as the radioligand; type: cell-based, HEK293
# T3 sequence (P28335 whole entry): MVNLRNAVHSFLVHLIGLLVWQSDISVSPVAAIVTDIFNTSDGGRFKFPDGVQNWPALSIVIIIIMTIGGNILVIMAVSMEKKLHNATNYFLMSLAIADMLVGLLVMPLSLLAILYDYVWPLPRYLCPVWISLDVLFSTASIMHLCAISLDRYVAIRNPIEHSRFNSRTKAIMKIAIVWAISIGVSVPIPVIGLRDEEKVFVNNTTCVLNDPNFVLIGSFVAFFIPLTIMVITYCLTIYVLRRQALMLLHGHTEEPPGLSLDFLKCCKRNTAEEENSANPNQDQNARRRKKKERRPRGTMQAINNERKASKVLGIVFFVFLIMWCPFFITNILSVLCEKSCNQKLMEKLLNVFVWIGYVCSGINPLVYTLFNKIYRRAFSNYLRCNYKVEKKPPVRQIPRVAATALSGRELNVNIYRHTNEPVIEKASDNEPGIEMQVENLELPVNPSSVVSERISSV
# [10] = target: D(3) dopamine receptor (Homo sapiens, UniProt P35462); assay: Compound was evaluated for binding affinity against Dopamine receptor D3 in CHO cells using [125I]iodosulpiride as the radioligand; type: cell-based; summary of the method: as §1
# [11] = target: 5-hydroxytryptamine receptor 1B (Homo sapiens, UniProt P28222); assay: Compound was evaluated for binding affinity against human cloned 5-hydroxytryptamine 1B receptor in CHO cells using [3H]5-HT as the radioligand; type: cell-based; summary of the method: as §1
# [12] = target: 5-hydroxytryptamine receptor 1D (Homo sapiens, UniProt P28221); assay: Compound was evaluated for binding affinity against human cloned 5-hydroxytryptamine 1D receptor in CHO cells using [3H]5-HT as the radioligand; type: cell-based
# [13] = target: 5-hydroxytryptamine receptor 2B (Homo sapiens, UniProt P41595); assay: Compound was evaluated for binding affinity against human cloned 5-HT2B receptor in HEK 293 cells using [3H]5-HT as the radioligand; type: cell-based, HEK293; summary of the method: as §1
# [14] = target: 5-hydroxytryptamine receptor 2A (Homo sapiens, UniProt P28223); assay: Compound was evaluated for binding affinity against human cloned 5-hydroxytryptamine 2A receptor in HEK 293 cells using [3H]ketanserin as the radioligand; type: cell-based, HEK293
# [15] = target: T4, 5-hydroxytryptamine receptor 1A (Homo sapiens, UniProt P08908); assay: Compound was evaluated for binding affinity against human cloned 5-hydroxytryptamine 1A receptor in HEK 293 cells using [3H]8-OH-DPAT as the radioligand; type: cell-based, HEK293; summary of the method: as §1
# T4 sequence (P08908 whole entry): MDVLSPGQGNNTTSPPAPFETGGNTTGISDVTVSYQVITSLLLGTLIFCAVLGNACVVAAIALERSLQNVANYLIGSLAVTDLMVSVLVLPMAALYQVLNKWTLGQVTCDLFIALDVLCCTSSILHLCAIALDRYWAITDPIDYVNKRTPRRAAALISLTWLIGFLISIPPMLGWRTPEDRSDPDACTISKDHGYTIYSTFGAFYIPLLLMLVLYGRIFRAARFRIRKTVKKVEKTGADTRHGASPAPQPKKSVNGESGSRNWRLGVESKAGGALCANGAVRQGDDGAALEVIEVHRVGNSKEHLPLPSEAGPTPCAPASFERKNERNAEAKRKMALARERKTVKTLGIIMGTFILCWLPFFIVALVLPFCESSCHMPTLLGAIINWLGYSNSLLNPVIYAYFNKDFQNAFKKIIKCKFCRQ
# [16] = target: 5-hydroxytryptamine receptor 1E (Homo sapiens, UniProt P28566); assay: Compound was evaluated for binding affinity against human cloned 5-hydroxytryptamine 1E receptor in CHO cells using [3H]5-HT as the radioligand; type: cell-based; summary of the method: as §1
# [17] = Bioavailability in rat (dose 3 mg/kg in 1% methylcellulose ); type: ADME, organism-based; conditions: in vivo
# Summary of the method: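 Oral suspension dose of 3 mg/kg in 1% methylcellulose (v/v) aq to rats (n=3). Blood levels were measured by LC/MS/MS to derive AUC/dose and bioavailability.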
# [18] = Bioavailability in rat (dose 10 mg/kg in 10% Encapsin and 2% DMSO p.o.); conditions: in vivo, po
# 5-hydroxytryptamine receptor 6, sequence (P50406 whole entry, the tested form may be a part): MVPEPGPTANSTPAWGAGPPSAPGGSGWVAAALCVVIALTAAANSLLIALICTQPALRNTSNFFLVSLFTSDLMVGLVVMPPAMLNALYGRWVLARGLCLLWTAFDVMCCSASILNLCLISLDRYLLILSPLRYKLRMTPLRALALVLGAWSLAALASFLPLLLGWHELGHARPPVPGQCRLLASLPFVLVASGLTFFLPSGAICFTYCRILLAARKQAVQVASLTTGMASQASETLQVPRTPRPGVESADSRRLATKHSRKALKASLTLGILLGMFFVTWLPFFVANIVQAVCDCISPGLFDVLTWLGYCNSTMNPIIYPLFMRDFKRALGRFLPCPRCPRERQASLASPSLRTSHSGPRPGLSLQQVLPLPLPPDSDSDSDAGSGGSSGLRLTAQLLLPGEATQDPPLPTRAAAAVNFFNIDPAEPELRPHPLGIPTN
# 5-hydroxytryptamine receptor 2A, sequence (P28223 whole entry): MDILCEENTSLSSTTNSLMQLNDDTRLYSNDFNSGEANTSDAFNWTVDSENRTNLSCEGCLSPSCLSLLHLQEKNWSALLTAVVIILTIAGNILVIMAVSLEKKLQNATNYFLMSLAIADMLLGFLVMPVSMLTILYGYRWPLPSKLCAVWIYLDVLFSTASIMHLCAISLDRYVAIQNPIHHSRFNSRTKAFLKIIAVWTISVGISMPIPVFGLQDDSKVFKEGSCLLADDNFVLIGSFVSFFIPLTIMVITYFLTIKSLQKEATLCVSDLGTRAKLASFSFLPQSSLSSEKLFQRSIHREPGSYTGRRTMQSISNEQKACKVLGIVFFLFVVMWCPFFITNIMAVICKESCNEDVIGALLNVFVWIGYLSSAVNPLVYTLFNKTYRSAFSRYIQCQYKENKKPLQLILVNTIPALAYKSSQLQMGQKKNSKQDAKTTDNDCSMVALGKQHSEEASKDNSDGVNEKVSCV
# D(2) dopamine receptor, sequence (P14416 whole entry): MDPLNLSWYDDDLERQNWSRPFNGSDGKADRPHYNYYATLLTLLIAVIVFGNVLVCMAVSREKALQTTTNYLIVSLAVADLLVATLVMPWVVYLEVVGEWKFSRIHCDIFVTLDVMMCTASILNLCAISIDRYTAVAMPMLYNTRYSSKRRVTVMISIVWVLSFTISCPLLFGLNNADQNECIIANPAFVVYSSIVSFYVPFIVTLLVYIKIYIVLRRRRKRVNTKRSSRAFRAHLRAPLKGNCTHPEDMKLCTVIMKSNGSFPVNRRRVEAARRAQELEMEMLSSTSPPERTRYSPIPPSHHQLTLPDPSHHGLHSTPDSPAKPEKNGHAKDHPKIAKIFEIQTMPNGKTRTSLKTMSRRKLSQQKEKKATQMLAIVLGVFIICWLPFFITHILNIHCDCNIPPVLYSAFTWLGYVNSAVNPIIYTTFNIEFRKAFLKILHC
# 5-hydroxytryptamine receptor 1E, sequence (P28566 whole entry): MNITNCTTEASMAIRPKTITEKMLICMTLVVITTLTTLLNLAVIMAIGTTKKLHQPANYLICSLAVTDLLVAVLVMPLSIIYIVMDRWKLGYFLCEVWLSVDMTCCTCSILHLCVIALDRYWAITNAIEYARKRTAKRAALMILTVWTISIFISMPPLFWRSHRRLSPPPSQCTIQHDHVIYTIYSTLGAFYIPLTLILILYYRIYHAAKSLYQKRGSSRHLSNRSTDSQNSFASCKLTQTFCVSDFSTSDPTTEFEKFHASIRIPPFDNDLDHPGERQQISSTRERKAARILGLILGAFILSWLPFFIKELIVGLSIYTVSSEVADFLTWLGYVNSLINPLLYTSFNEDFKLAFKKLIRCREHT
# 5-hydroxytryptamine receptor 1B, sequence (P28222 whole entry): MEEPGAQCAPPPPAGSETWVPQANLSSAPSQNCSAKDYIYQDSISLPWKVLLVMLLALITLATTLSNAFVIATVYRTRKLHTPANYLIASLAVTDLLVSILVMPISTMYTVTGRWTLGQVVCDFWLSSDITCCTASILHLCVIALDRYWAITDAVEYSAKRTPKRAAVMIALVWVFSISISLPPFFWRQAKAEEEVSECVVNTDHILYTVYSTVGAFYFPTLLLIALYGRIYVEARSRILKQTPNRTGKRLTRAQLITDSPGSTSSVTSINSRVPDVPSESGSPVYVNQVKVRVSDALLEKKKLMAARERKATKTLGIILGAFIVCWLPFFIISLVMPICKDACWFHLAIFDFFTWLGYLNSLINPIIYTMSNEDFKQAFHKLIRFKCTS
# 5-hydroxytryptamine receptor 4, sequence (Q13639 whole entry): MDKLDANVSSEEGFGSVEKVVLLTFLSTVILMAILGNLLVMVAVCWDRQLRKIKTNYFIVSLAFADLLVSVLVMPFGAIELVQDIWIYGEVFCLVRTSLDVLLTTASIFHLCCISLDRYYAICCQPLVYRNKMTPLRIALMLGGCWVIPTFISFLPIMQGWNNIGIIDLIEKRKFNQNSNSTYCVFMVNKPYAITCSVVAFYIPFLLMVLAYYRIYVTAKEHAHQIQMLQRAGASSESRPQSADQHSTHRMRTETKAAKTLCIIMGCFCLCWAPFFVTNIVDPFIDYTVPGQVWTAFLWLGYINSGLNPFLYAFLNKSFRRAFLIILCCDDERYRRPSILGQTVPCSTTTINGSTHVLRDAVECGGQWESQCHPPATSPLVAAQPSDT
# 5-hydroxytryptamine receptor 7, sequence (P34969 whole entry): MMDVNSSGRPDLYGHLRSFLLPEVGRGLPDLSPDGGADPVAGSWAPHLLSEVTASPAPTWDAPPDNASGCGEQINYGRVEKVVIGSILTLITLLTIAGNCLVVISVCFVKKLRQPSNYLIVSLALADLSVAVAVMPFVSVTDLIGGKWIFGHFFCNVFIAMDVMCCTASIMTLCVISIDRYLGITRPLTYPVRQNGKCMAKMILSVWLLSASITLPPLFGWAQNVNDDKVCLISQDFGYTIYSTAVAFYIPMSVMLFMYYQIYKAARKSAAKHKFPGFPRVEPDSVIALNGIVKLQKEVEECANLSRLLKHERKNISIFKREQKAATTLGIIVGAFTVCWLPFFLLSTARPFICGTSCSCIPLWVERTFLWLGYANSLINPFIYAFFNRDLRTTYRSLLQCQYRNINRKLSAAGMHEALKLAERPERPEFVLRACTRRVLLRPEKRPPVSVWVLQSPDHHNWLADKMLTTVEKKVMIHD
# 5-hydroxytryptamine receptor 2B, sequence (P41595 whole entry): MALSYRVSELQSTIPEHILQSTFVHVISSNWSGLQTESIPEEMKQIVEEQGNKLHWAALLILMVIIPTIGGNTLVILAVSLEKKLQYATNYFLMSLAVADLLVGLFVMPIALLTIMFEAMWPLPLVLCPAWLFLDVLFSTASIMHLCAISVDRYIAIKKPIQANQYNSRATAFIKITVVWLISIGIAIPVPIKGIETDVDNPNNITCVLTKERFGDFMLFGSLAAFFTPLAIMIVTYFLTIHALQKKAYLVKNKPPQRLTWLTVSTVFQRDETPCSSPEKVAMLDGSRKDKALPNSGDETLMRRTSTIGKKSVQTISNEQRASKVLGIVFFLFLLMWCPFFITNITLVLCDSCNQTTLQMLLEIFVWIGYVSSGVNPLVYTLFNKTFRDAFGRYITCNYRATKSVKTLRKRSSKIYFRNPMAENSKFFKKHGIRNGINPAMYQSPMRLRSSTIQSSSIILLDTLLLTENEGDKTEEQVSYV
# 5-hydroxytryptamine receptor 1D, sequence (P28221 whole entry): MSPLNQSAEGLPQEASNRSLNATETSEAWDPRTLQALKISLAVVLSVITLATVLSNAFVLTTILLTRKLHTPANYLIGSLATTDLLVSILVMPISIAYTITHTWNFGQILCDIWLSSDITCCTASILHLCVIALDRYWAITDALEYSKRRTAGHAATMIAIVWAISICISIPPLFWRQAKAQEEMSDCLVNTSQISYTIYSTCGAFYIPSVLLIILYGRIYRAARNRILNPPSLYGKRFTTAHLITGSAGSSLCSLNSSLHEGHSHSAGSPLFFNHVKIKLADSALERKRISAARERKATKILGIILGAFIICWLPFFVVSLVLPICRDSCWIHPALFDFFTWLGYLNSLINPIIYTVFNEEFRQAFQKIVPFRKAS
# D(3) dopamine receptor, sequence (P35462 whole entry): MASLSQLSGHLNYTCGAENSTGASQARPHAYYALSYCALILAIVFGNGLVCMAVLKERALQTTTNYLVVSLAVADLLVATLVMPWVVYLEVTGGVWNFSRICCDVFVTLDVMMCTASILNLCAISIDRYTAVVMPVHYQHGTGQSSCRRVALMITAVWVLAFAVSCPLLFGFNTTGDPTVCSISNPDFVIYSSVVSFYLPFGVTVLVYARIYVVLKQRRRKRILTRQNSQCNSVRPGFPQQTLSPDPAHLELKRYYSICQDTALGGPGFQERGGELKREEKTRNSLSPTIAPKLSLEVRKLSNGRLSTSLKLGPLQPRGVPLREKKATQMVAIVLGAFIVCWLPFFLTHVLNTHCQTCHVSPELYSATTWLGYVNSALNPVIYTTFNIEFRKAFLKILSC
smiles,measurement,setting,value
COc1ccc(C(F)(F)F)cc1NS(=O)(=O)c1ccc(OC)c(N2CCNCC2)c1,Ki,[1],3.98 nM
COc1ccc(S(=O)(=O)Nc2ccc(I)cc2)cc1N1CCNCC1,Ki,[1],2 nM
COc1ccc(S(=O)(=O)N2CCc3cccc(Cl)c3C2)cc1N1CCNCC1,clearance,[2],83 mL/min/kg
COc1ccc(S(=O)(=O)Nc2cc(Cl)c(Cl)cc2Cl)cc1N1CCNCC1,Ki,[1],5.01 nM
COc1ccc(S(=O)(=O)N2CCc3cc(I)ccc32)cc1N1CCNCC1,Ki,[1],3.98 nM
COc1ccc(S(=O)(=O)N2CCc3c(Cl)ccc(Cl)c3C2)cc1N1CCNCC1,clearance,[2],76 mL/min/kg
COc1ccc(S(=O)(=O)Nc2cc(Cl)cc(Cl)c2Cl)cc1N1CCNCC1,Ki,[3],> 10000 nM
same,Ki,[4],> 10000 nM
same,Ki,[5],> 3980 nM
same,Ki,[6],> 10000 nM
same,Ki,[7],2 nM
same,Distribution ratio,[8],0.02
same,Ki,[9],1000 nM
same,Ki,[10],> 3980 nM
same,clearance,[2],2 mL/min/kg
same,Ki,[11],> 10000 nM
same,Ki,[12],> 3160 nM
same,Ki,[13],2000 nM
same,Ki,[14],> 10000 nM
same,Ki,[15],3980 nM
same,Ki,[1],2 nM
same,Ki,[16],> 10000 nM
same,bioavailability,[17],> 80%
COc1ccc(S(=O)(=O)Nc2cc(F)cc(F)c2Cl)cc1N1CCNCC1,Ki,[1],31.6 nM
COc1ccc(S(=O)(=O)Nc2ccc(Cl)cc2C(F)(F)F)cc1N1CCNCC1,Ki,[1],25.1 nM
COc1ccc(S(=O)(=O)Nc2cccc(I)c2)cc1N1CCNCC1,Distribution ratio,[8],0.13
same,clearance,[2],58 mL/min/kg
same,Ki,[1],0.501 nM
COc1ccc(S(=O)(=O)Nc2cc(Cl)cc(Br)c2Cl)cc1N1CCNCC1,Ki,[1],2 nM
COc1ccc(S(=O)(=O)Nc2c(F)cc(Br)cc2F)cc1N1CCNCC1,Ki,[1],158 nM
COc1ccc(S(=O)(=O)Nc2cc(Br)cc(Br)c2F)cc1N1CCNCC1,Ki,[1],2.51 nM
COc1ccc(S(=O)(=O)Nc2cccc(Cl)c2)cc1N1CCNCC1,Ki,[1],1.26 nM
COc1ccc(S(=O)(=O)Nc2cc(Br)cc(Cl)c2Cl)cc1N1CCNCC1,Ki,[1],3.98 nM
COc1ccc(S(=O)(=O)Nc2ccc(C)cc2Br)cc1N1CCNCC1,Ki,[1],7.94 nM
COc1ccc(S(=O)(=O)N2CCCc3ccc(Br)cc32)cc1N1CCNCC1,Ki,[1],0.316 nM
COc1ccc(S(=O)(=O)N2CCc3ccc(I)cc32)cc1N1CCNCC1,Ki,[3],2510 nM
same,Ki,[4],> 7940 nM
same,Ki,[5],1000 nM
same,Ki,[6],3980 nM
same,Ki,[7],0.316 nM
same,Ki,[9],631 nM
same,Ki,[10],1000 nM
same,Ki,[11],1260 nM
same,Ki,[12],200 nM
same,Ki,[13],631 nM
same,Ki,[14],> 3980 nM
same,Ki,[15],501 nM
same,Ki,[1],0.316 nM
same,Ki,[16],> 10000 nM
COc1ccc(NS(=O)(=O)c2sc3ccc(Cl)cc3c2C)cc1N1CCNCC1,bioavailability,[18],82%
same,clearance,[2],8 mL/min/kg
